Results taken from ChEMBL document CHEMBL1146365, “Synthesis and biological evaluation of new N-(2-hydroxy-4(or 5)-nitro/aminophenyl)benzamides and phenylacetamides as antimicrobial agents” (2007).
Converted amounts (≈) assume the structure as drawn.

What was measured:
Klebsiella pneumoniae [1] = assay: Antibacterial activity against Klebsiella pneumoniae isolate assessed after 24 hrs by serial dilution method; type: functional
Procedure, shortened: (§1)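 Strains were subcultured twice on MHA at 37 °C overnight. Inoculum was diluted from McFarland 0.5 to 10^5 cfu/ml, giving 10^4 cfu/ml in wells. Solvent, medium and organism-only controls were included. Incubated 37 °C, humid chamber, 24 h, in triplicate. MIC = lowest concentration with no macroscopic growth.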

Pseudomonas aeruginosa [2] = assay: Antibacterial activity against Pseudomonas aeruginosa isolate assessed after 24 hrs by serial dilution method; type: functional; procedure, shortened: as §1
Escherichia coli [3] = assay: Antibacterial activity against Escherichia coli isolate assessed after 24 hrs by serial dilution method; type: functional; procedure, shortened: as §1
Bacillus subtilis [4] = assay: Antibacterial activity against Bacillus subtilis ATCC 6633 assessed after 24 hrs by serial dilution method; type: functional; settings: ATCC 6633, 24 h; procedure, shortened: as §1
Staphylococcus aureus [5] = assay: Antibacterial activity against Staphylococcus aureus ATCC 25923 assessed after 24 hrs by serial dilution method; type: functional; settings: ATCC 25923, 24 h; procedure, shortened: as §1
Candida albicans [6] = assay: Antifungal activity against Candida albicans ATCC 10231 assessed after 48 hrs by serial dilution method; type: functional; settings: ATCC 10231, 48 h
Procedure, shortened: (§2)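 Broth microdilution per CLSI M27-A in RPMI-1640 with L-glutamine, MOPS-buffered pH 7, with 2-fold compound dilutions. Yeasts were subcultured twice on SDA at 35 °C for 24–48 h. Inoculum was diluted from McFarland 0.5 to 10^4 cfu/ml, giving 10^3 cfu/ml in wells. Incubated 35 °C, humid chamber, 48 h, in triplicate. MIC = lowest concentration with no macroscopic growth.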

Candida albicans [7] = assay: Antifungal activity against Candida albicans isolate assessed after 48 hrs by serial dilution method; type: functional; procedure, shortened: as §2
Escherichia coli [8] = assay: Antibacterial activity against Escherichia coli ATCC assessed after 24 hrs by serial dilution method
Klebsiella pneumoniae [9] = assay: Antibacterial activity against Klebsiella pneumoniae RSHM 574 assessed after 24 hrs by serial dilution method
Bacillus subtilis [10] = assay: Antibacterial activity against drug-resistant Bacillus subtilis assessed after 24 hrs by serial dilution method
Pseudomonas aeruginosa [11] = assay: Antibacterial activity against Pseudomonas aeruginosa ATCC […] assessed after 24 hrs by serial dilution method
Staphylococcus aureus [12] = assay: Antibacterial activity against drug-resistant Staphylococcus aureus assessed after 24 hrs by serial dilution method

| SMILES | MIC (Klebsiella pneumoniae [1]) [µg/mL] | MIC (Pseudomonas aeruginosa [2]) [µg/mL] | MIC (Escherichia coli [3]) [µg/mL] | MIC (Bacillus subtilis [4]) [µg/mL] | MIC (Staphylococcus aureus [5]) [µg/mL] | MIC (Candida albicans [6]) [µg/mL] | MIC (Candida albicans [7]) [µg/mL] | MIC (Escherichia coli [8]) [µg/mL] | MIC (Klebsiella pneumoniae [9]) [µg/mL] | MIC (Bacillus subtilis [10]) [µg/mL] | MIC (Pseudomonas aeruginosa [11]) [µg/mL] | MIC (Staphylococcus aureus [12]) [µg/mL] |
| --- | --- | --- | --- | --- | --- | --- | --- | --- | --- | --- | --- | --- |
| Cc1ccc(CC(=O)Nc2cc(N)ccc2O)cc1 | 250 (≈ 975 µM) | 250 (≈ 975 µM) | 250 (≈ 975 µM) | 15.6 (≈ 60.9 µM) | 31.2 (≈ 122 µM) | 125 (≈ 488 µM) | 125 (≈ 488 µM) |  |  |  |  |  |
| CC1(C)S[C@@H]2[C@H](NC(=O)[C@H](N)c3ccccc3)C(=O)N2[C@H]1C(=O)O.O.O.O [AMPICILLIN TRIHYDRATE] | 256 | 2 | 500 | 16 | 64 |  |  | > 4100 | 1020 | 8 | 4 | > 4100 |
| Nc1ccc(O)c(NC(=O)c2ccccc2)c1 | 250 (≈ 1100 µM) | 250 (≈ 1100 µM) | 250 (≈ 1100 µM) | 15.6 (≈ 68.3 µM) | 31.2 (≈ 137 µM) | 125 (≈ 548 µM) | 125 (≈ 548 µM) | 125 (≈ 548 µM) | 125 (≈ 548 µM) | 62.5 (≈ 274 µM) | 125 (≈ 548 µM) | 31.2 (≈ 137 µM) |
| O=C(Cc1ccc(F)cc1)Nc1cc([N+](=O)[O-])ccc1O | 125 (≈ 431 µM) | 250 (≈ 861 µM) | 250 (≈ 861 µM) | 15.6 (≈ 53.7 µM) | 31.2 (≈ 108 µM) | 250 (≈ 861 µM) | 125 (≈ 431 µM) | 62.5 (≈ 215 µM) | 125 (≈ 431 µM) | 31.2 (≈ 108 µM) | 250 (≈ 861 µM) | 31.2 (≈ 108 µM) |
| Nc1ccc(O)c(NC(=O)c2ccc(F)cc2)c1 | 125 (≈ 508 µM) | 125 (≈ 508 µM) | 125 (≈ 508 µM) | 62.5 (≈ 254 µM) | 15.6 (≈ 63.4 µM) | 62.5 (≈ 254 µM) | 62.5 (≈ 254 µM) | 125 (≈ 508 µM) | 62.5 (≈ 254 µM) | 62.5 (≈ 254 µM) | 62.5 (≈ 254 µM) | 15.6 (≈ 63.4 µM) |
| Cc1ccc(CC(=O)Nc2ccc(N)cc2O)cc1 | 250 (≈ 975 µM) | 250 (≈ 975 µM) | 250 (≈ 975 µM) | 62.5 (≈ 244 µM) | 250 (≈ 975 µM) | 125 (≈ 488 µM) | 250 (≈ 975 µM) | 125 (≈ 488 µM) | 125 (≈ 488 µM) | 62.5 (≈ 244 µM) | 125 (≈ 488 µM) | 62.5 (≈ 244 µM) |
| CC(C)(C)c1ccc(C(=O)Nc2ccc([N+](=O)[O-])cc2O)cc1 | 250 (≈ 795 µM) | 250 (≈ 795 µM) | 250 (≈ 795 µM) | 7.8 (≈ 24.8 µM) | 7.8 (≈ 24.8 µM) | 250 (≈ 795 µM) | 125 (≈ 398 µM) | 125 (≈ 398 µM) | 125 (≈ 398 µM) | 15.6 (≈ 49.6 µM) | 125 (≈ 398 µM) | 1.95 (≈ 6.2 µM) |
| O=C(Cc1ccc(Cl)cc1)Nc1ccc([N+](=O)[O-])cc1O | 125 (≈ 408 µM) | 250 (≈ 815 µM) | 125 (≈ 408 µM) | 250 (≈ 815 µM) | 125 (≈ 408 µM) | 125 (≈ 408 µM) | 125 (≈ 408 µM) | 125 (≈ 408 µM) | 125 (≈ 408 µM) | 31.2 (≈ 102 µM) | 125 (≈ 408 µM) | 125 (≈ 408 µM) |
| O=C(Cc1ccc(F)cc1)Nc1ccc([N+](=O)[O-])cc1O | 125 (≈ 431 µM) | 250 (≈ 861 µM) | 250 (≈ 861 µM) | 250 (≈ 861 µM) | 125 (≈ 431 µM) | 125 (≈ 431 µM) | 125 (≈ 431 µM) | 125 (≈ 431 µM) | 250 (≈ 861 µM) | 31.2 (≈ 108 µM) | 125 (≈ 431 µM) | 62.5 (≈ 215 µM) |
| CC(C)(C)c1ccc(C(=O)Nc2ccc(N)cc2O)cc1 | 125 (≈ 440 µM) | 62.5 (≈ 220 µM) | 125 (≈ 440 µM) | 15.6 (≈ 54.9 µM) | 15.6 (≈ 54.9 µM) | 62.5 (≈ 220 µM) | 62.5 (≈ 220 µM) | 125 (≈ 440 µM) | 125 (≈ 440 µM) | 7.8 (≈ 27.4 µM) | 62.5 (≈ 220 µM) | 7.8 (≈ 27.4 µM) |
| O=C(Nc1cc([N+](=O)[O-])ccc1O)c1ccc(F)cc1 | 125 (≈ 453 µM) | 125 (≈ 453 µM) | 125 (≈ 453 µM) | 3.9 (≈ 14.1 µM) | 7.8 (≈ 28.2 µM) | 62.5 (≈ 226 µM) | 62.5 (≈ 226 µM) | 125 (≈ 453 µM) | 31.2 (≈ 113 µM) | 62.5 (≈ 226 µM) | 62.5 (≈ 226 µM) | 15.6 (≈ 56.5 µM) |
| CO[C@H]1/C=C/O[C@@]2(C)Oc3c(C)c(O)c4c(O)c(c(/C=N/N5CCN(C)CC5)c(O)c4c3C2=O)NC(=O)/C(C)=C\C=C\[C@H](C)[C@H](O)[C@@H](C)[C@@H](O)[C@@H](C)[C@H](OC(C)=O)[C@@H]1C [RIFAMPIN] | 256 (≈ 311 µM) | 32 (≈ 38.9 µM) | 62.5 (≈ 75.9 µM) |  | > 4100 |  |  | > 4100 | 16 (≈ 19.4 µM) | 256 (≈ 311 µM) | 32 (≈ 38.9 µM) | 512 (≈ 622 µM) |
| Nc1ccc(O)c(NC(=O)Cc2ccc(F)cc2)c1 | 250 (≈ 961 µM) | 250 (≈ 961 µM) | 250 (≈ 961 µM) | 15.6 (≈ 59.9 µM) | 62.5 (≈ 240 µM) | 250 (≈ 961 µM) | 125 (≈ 480 µM) |  |  |  |  |  |
